Results on six compounds are retold here after ChEMBL document CHEMBL3286365, “Neoflavonoids as potential osteogenic agents from Dalbergia sissoo heartwood” (Bioorg Med Chem Lett, 2014).

The source made the active and inactive calls. The calls are words filed in the database; no cut-off is given here.

Type in all cases: functional, cell-based
Assay [1] concerns Calvarial osteoblast. As to the kind of experiment: Osteogenic activity in rat calvarial osteoblast cells assessed as induction of mineralization by Alizarin red-S staining. An outline of the steps:
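Calvarial osteoblasts trypsinized at 80% confluence and plated at 2.5×10⁴ cells/well. Treated with compound in differentiation medium (ascorbic acid 50µg/ml, β-glycerophosphate 10mM), with medium changed every alternate day for up to 21 days. Fixed in 4% paraformaldehyde for 15 min, stained 30 min with 40mM Alizarin Red-S (pH 4.5). Dye extracted with 10% acetic acid, heated at 85°C, neutralized with ammonium hydroxide, OD read at 405 nm.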

Assay [2] relates to Calvarial osteoblast. As to the kind of experiment: Increase in RunX2 gene expression in rat calvarial osteoblast cells by qPCR analysis. On the technique in general: Real-time PCR tracks product formation cycle by cycle.
Assay [3] concerns Calvarial osteoblast. Put plainly: Increase in collagen 1 gene expression in rat calvarial osteoblast cells by qPCR analysis.
The test system of assay [4] is Calvarial osteoblast. Put plainly: Increase in osteocalcin gene expression in rat calvarial osteoblast cells by qPCR analysis.
In assay [5] the test system is Calvarial osteoblast. As to the kind of experiment: Osteogenic activity in rat calvarial osteoblast cells assessed as induction of cell differentiation by measuring alkaline phosphatase activity using pNPP as substrate by calorimetric analysis. To be noted: for EC50: Rattus norvegicus, Calvarial osteoblast. The gist of the method:
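Primary rat calvarial osteoblasts, trypsinized at about 80% confluence, seeded at 2×10³ cells/well. Treated with compound (100µM, 1µM, 10nM, 100pM, 1pM) or vehicle for 48 h in α-MEM with 10% FBS, 10mM β-glycerophosphate, 50µg/ml ascorbic acid and 1% penicillin/streptomycin. Total ALP measured with p-nitrophenylphosphate substrate, absorbance at 405 nm. Mean±S.D. of three independent experiments.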

Assay [6] deals with Calvarial osteoblast. As to the kind of experiment: Increase in BMP-2 gene expression in rat calvarial osteoblast cells by qPCR analysis.

`COc1cc2oc(=O)cc(-c3ccccc3)c2cc1OC`: the result in the assay with Calvarial osteoblast [1], with Calvarial osteoblast [2], with Calvarial osteoblast [3], in the assay with Calvarial osteoblast [4] and with Calvarial osteoblast [6] was Active. Moreover, in the assay on Calvarial osteoblast [5], the “concentration of maximal effect” value worked out at 1 µM.

Take `COc1cc2oc(=O)cc(-c3ccccc3)c2cc1O` [DALBERGIN]: the outcome with Calvarial osteoblast [2], in the assay on Calvarial osteoblast [3], in the assay with Calvarial osteoblast [4] and in the assay on Calvarial osteoblast [6] was Active. The “concentration of maximal effect” value in the assay on Calvarial osteoblast [5] turned out to be 1e-06 µM. Also, in the assay on Calvarial osteoblast [5], the EC50 (usually the concentration giving half of the maximal effect) amounted to 1.01 nM.

For `C=CC(c1ccccc1)c1cc(O)c(OC)cc1OC` (stereo unspecified) [DALBERGIPHENOL], the result with Calvarial osteoblast [1], with Calvarial osteoblast [2], in the assay with Calvarial osteoblast [3], in the assay on Calvarial osteoblast [4] and with Calvarial osteoblast [6] was Active. The “concentration of maximal effect” value in the assay with Calvarial osteoblast [5] was 0.01 µM.

Take `COc1cc2c(cc1O)C(c1ccccc1)=CCO2`: the result with Calvarial osteoblast [2], in the assay on Calvarial osteoblast [3], with Calvarial osteoblast [4] and in the assay with Calvarial osteoblast [6] was Active. For the same compound, the “concentration of maximal effect” value with Calvarial osteoblast [5] was 0.01 µM. The EC50 in the assay on Calvarial osteoblast [5] was determined as 1700 nM.

As for `COc1cc(OC)c(/C(=C/C=O)c2ccccc2)cc1O`, the result in the assay with Calvarial osteoblast [1], in the assay on Calvarial osteoblast [2], with Calvarial osteoblast [3], with Calvarial osteoblast [4] and in the assay on Calvarial osteoblast [6] was Active. In addition, the “concentration of maximal effect” value with Calvarial osteoblast [5] stood at 0.0001 µM. Moreover, in the assay with Calvarial osteoblast [5], the EC50 stood at 6.46 nM.

For the compound `COC1=CC(=O)c2cc(-c3ccccc3)c3cc(O)c(OC)cc3c2C1=O` [LATINONE], the result in the assay on Calvarial osteoblast [2], in the assay on Calvarial osteoblast [3], in the assay with Calvarial osteoblast [4] and in the assay on Calvarial osteoblast [6] was Active. Also, in the assay on Calvarial osteoblast [5], the “concentration of maximal effect” value was 1 µM.
